E coli WT exp: blocks growth of wild type E. coli BW25113. 0.15% of 98,000 active. growth inhibition, % at 100 µM. OD600 absorbance;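 active = growth inhibition above about 50% at one test dose, limit read from the data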;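 note: growth measured after 20 h incubation at 37 °C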
PostGolgi ctrl: yeast control strain growth, post-Golgi counter-screen; efflux-deficient yeast background strain, growth absorbance A615, 16 h; inhibition, % at 10 µM; 5% of 98,000 active; AID 738
tolC growth inh: E. coli tolC mutant growth inhibition; E. coli BW25113 tolC mutant growth, OD615; 2.2% of 65,000 active; growth inhibition, % at 10 µM (by protocol);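 active = growth inhibition at or above a cutoff equal to the mean over every tested compound plus 3 SD, cut at about 60% in these data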;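 note: growth measured after 20 h incubation at 37 °C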
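Test system – E. coli BW25113 ΔtolC::kan, tolC deletion mutant strain · Detection – OD at 615 nm · Buffer or medium – LB with kanamycin 50 µg/mL · Times – 20 h compound exposure of bacteria at 37 °C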
PostGolgi yeast: growth inhibition of a yeast mutant, post-Golgi transport screen; post-Golgi transport phenotypic cell assay; 0.9% of 98,000 active; inhibition, % at 10 µM;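 note: yeast cells grown in 1536-well plates; yeast grown about 18 h at 30C before absorbance read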
PLAP activator: activates human placental alkaline phosphatase; P05187; purified PLAP enzyme, luminescent substrate read-out; active compounds read high; activation fold at 20 µM; 1.2% of 96,000 active; AID 696; in the data active = activation fold above about 2
Target sequence (P05187 whole entry, looked up): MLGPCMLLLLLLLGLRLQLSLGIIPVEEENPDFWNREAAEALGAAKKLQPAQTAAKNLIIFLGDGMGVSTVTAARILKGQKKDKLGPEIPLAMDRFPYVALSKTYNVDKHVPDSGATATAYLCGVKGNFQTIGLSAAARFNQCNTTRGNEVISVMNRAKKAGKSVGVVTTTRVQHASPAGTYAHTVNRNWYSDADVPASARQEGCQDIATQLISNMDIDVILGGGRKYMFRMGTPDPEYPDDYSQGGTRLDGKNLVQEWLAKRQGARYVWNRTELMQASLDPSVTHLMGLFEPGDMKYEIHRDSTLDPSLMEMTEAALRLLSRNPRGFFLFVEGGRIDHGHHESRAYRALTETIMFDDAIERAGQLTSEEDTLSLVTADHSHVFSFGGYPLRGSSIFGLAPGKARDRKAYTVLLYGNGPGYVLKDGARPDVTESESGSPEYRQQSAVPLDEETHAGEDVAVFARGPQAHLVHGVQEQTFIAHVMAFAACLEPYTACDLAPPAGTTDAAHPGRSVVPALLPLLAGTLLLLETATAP
Active calls of the source: *; nt = no result shown. Compounds with a hit are over-represented: about 7.2% of the library has one in this group of screens. Cut-off read from the data, not from the text of the source, unless noted: active = inhibition above about 30%; inactive = the rest.

SMILES | E coli WT exp | PostGolgi ctrl | tolC growth inh | PostGolgi yeast | PLAP activator
CCC(Cc1ccccc1)NC(=O)C1CCC(CNc2c(N3CCCC3)c(=O)c2=O)CC1 (stereo not drawn) | -7 | 4 | nt | -8 | 1.7
COC(=O)c1ccccc1NC(=O)c1ccc2c(c1)OCCO2 | -5 | 4 | 89* | -5 | 0.9
CC12CC(c3ccccc3O1)N(C(=O)c1ccco1)C(=S)N2c1ccc(F)cc1 (stereo not drawn) | 3 | 23 | nt | -7 | 1
N#CC(c1nc2ccccc2nc1N1CCCC1)S(=O)(=O)c1ccccc1 (stereo not drawn) | 10 | 31* | 18 | -1 | 1.4
Cc1ccc(NC(=O)c2cc(-c3cccc(O)c3)on2)cc1C | -19 | 21 | 7 | -12 | 0.8
Cc1cc(C)c2c(n1)nn1c(NCCCN3CCOCC3)cc(C)nc21 | nt | nt | -25 | nt | nt
CCOc1ccccc1C1CC(=O)NC(SCC(=O)Nc2nccs2)=C1C#N (stereo not drawn) | -9 | 4 | nt | 0 | 1.7
CCc1ccc(NC(=O)N(CCCN2CCOCC2)C(C)c2cc3cccc(OC)c3o2)cc1 (stereo not drawn) | 2 | 8 | 26 | -5 | 1.3
COCCNC(=O)Cn1c(=O)n(C)c2ccccc21 | 12 | -3 | nt | -2 | 0.9
O=c1c2cc(Br)cc(Br)c2oc2nc3n(c(=O)c12)CCCS3 | 2 | 43* | nt | 4 | 1.6
CC(C)Sc1nnc(Cn2c(=O)sc3ccccc32)n1-c1ccccc1 | 2 | 32* | 1 | 4 | nt
C#CCOc1nc(OCC#C)nc(OCC#C)n1 | 1 | 4 | 2 | -2 | 0.9
COC(=O)c1ccc(NC(=O)CN2CCN(c3ccc(Cl)cc3)CC2)cc1 | 0 | 16 | -22 | 44* | 1.1
CCN1CCN(c2ccc(NC(=O)c3cccc(OCc4ccccc4)c3)cc2)CC1 | -4 | 0 | nt | -2 | 1.2
CC(C)(C)C1CCC(OCC(O)CN2CCN(c3ccccc3)CC2)CC1 (stereo not drawn) | 19 | 96* | nt | 104* | 1.5
Cc1ccc(Cl)cc1N1CCN(C(=O)C2(S(=O)(=O)c3ccc(Cl)cc3)CC2)CC1 | -5 | 40* | nt | -4 | 1.6
COC(=O)c1[nH]c2cc(OC)ccc2c1NC(=O)CCN1CCN(c2ccccc2)CC1 | 3 | 8 | nt | 2 | 1.6
O=C(Nc1cccc(F)c1)N1CC=C(c2ccc(Cl)cc2)CC1 | 0 | 41* | nt | 22 | 1.2
CCc1ccc(OCC(=O)N2CCN=C2c2ccccc2)cc1 | -9 | -3 | nt | 2 | 1
c1ccc(N(c2ccccc2)c2nc(-n3ccnc3)nc(-n3ccnc3)n2)cc1 | -4 | 104* | 12 | 100* | 0.9
CCn1nccc1C(=O)Nc1cc(Cl)ccc1Cl | -4 | -1 | 21 | 6 | 0.9
O=c1cc2c(nn1Cc1ccc(Cl)cc1)-c1ccccc1CC2 | -8 | 48* | nt | -3 | 2*
Nc1nc(-c2ccccc2)cc(-c2ccccc2O)n1 | -22 | 35* | -2 | 54* | 1.2
CO/N=C(\c1nonc1N)N1CCN(c2ccc(Cl)cc2[N+](=O)[O-])CC1 | -22 | 58* | nt | -7 | 0.9
Cc1cc(SCNC(=O)c2ccccc2)ncn1 | -8 | 6 | -7 | -4 | 1
SMILES | E coli WT exp | PostGolgi ctrl | tolC growth inh | PostGolgi yeast | PLAP activator
Cc1ccc(-c2nn3c(C)nnc3s2)cc1NC(=O)C(C)C | 1 | -1 | -15 | -10 | 1
CCN1/C(=C/c2ccc3ccccc3[n+]2CC)C=Cc2ccccc21 | 57* | 66* | nt | -1 | 0.2
COc1ccccc1NC(=O)CSc1nc2ncccc2[nH]1 | 2 | 7 | 2 | -4 | 1.7
CCOC(=O)/C(=C\c1ccccc1)C(=O)c1cc(C(C)=O)c(Nc2ccccc2)s1 | -21 | 60* | nt | 19 | 1.4
CCNc1nc(NCC)nc(N(C)N)n1 | 2 | -13 | nt | -12 | 1
C=CCn1cc(C(=O)NCc2ccco2)c(=O)c2cc(S(=O)(=O)N3CCCCCC3)ccc21 | -22 | 3 | 68* | -8 | 1.5
CCC(=O)N1CCc2cc(S(=O)(=O)NCCCN3CCN(Cc4ccccc4)CC3)ccc21 | -3 | 6 | -5 | -1 | 2*
Cc1cc(C)c2ccc(N)nc2c1O | 96* | 2 | 39 | 8 | 0.6
COc1cc2nc(CN(C)Cc3nc4ccccc4c(=O)[nH]3)[nH]c(=O)c2cc1OC | 2 | 4 | nt | 1 | nt
O=c1c2sc3nc(N4CCOCC4)c4c(c3c2ncn1Cc1ccco1)CCCC4 | nt | nt | 5 | nt | nt
Cc1cc(NC(=O)CSc2nc(-c3cccs3)cc(C(F)(F)F)n2)no1 | -7 | 1 | -17 | -6 | 0.9
O=C(c1ccco1)N1CCN(C(=O)c2cc(-c3ccccn3)nc3ccc(Cl)cc23)CC1 | 2 | 14 | 10 | 12 | 1.5
COc1ccc(-n2nnc3c(SCC(=O)N4CCN(c5ccccc5)CC4)ncnc32)cc1 | nt | nt | -4 | nt | nt
O=C(CSc1nnc(-c2ccc(Cl)cc2)n1Cc1ccco1)Nc1ccc2c(c1)OCCO2 | nt | nt | 25 | nt | 0.8
O=C(Nc1ccc(SC(F)F)cc1)c1ccc2nccnc2c1 | -5 | 31* | 3 | -2 | 0.9
COc1cc2oc3ccccc3c2cc1N(CC(=O)N(C)C)S(=O)(=O)c1ccc(C)cc1 | -11 | 16 | nt | -3 | 1.6
Cc1cc(NC(=O)CC(CN(C)S(=O)(=O)c2ccccc2)c2ccccc2)no1 (stereo not drawn) | 3 | -1 | 1 | 10 | 0.9
CCOc1ccc(-c2nc(N)ncc2Oc2ccccc2Br)c(O)c1 | -10 | 55* | nt | 3 | 0.9
Cc1ccc(CSc2nc3ccccc3cc2C=O)cc1 | 5 | 38* | nt | 75* | 1
CCN(C(=O)c1ccc(C(C)(C)C)cc1)c1nnc(Cn2nnc3ccccc32)s1 | -10 | 43* | 62* | -2 | 1.3
COc1ccc(-c2nn(C)c(=O)c3ccccc23)cc1NS(C)(=O)=O | 0 | 2 | -7 | 3 | 1.6
O=C(NCc1ccco1)c1cc(S(=O)(=O)N2CCOCC2)ccc1Cl | 1 | 35* | -22 | 5 | 1.3
CN(C)S(=O)(=O)c1ccc(C(=O)OCC(=O)c2ccc(OC(F)F)cc2OC(F)F)cc1 | -13 | 6 | 7 | -3 | 1.2
O=C(c1cccc(S(=O)(=O)N2CCCCC2)c1)N1CCCCC1 | 0 | 38* | -11 | 13 | 0.9
CNCc1ccccc1OCC(=O)Nc1ccccc1OC | 4 | 8 | nt | -5 | 0.8

Screening results deposited in PubChem by several laboratories.
